Series [1] addresses T1, Somatostatin receptor type 2 (Homo sapiens, UniProt P30874). Kind of series: Displacement of [125I]somatostatin from human SSTR2 expressed in CHO-K1 cell membranes after 240 mins. The gist of the method:
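Membranes from CHO-K1 cells stably expressing human SSTR2, prepared in modified HEPES pH 7.4. Nonspecific binding was defined with 1 µM somatostatin. Bound ligand was measured by filtration, 3 washes and counting. Six test concentrations were run, top 10 nM, in five-fold dilutions.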

The subject of series [2] is NCI-H524. As to the kind of experiment: Cytotoxicity in human NCI-H524 cells pre-incubated for 2 hrs followed by compound wash out and subsequently incubated for 70 hrs by Cell Titer Glo assay. The format is functional, cell-based. The method in brief: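 Cells were then spun, washed with fresh medium, resuspended and grown a further 70 h. Proliferation was read by CellTiter-Glo luminescence, and % inhibition calculated relative to vehicle. IC50 came from a four-parameter nonlinear fit.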

Series [3] is described as follows: Half life of the compound in phosphate buffer at 1 mM in presence of GSH by LC-MS/MS analysis. In kind it is physicochemical. The note with it: phosphate buffer with GSH. The gist of the method:
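Conjugate, added from a 1 mM methanol stock, was incubated in 5 mM GSH at 37 °C. Aliquots taken from 30 min to 6 h were quenched into N-ethyl maleimide in 1% ethanol, and remaining parent conjugate was measured by LC-MS/MS.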

Series [4] can be described thus: Half life in Beagle dog at 0.1 mg/kg, iv. In kind it is ADME, organism-based, Canis lupus familiaris. To be noted: in vivo.
Series [5] in a line: Cmax in Beagle dog at 0.1 mg/kg, iv. In kind it is ADME, organism-based, Canis lupus familiaris. Details: dose 0.1 mg/kg, route intravenous. The note with it: in vivo.
Series [6] can be described thus: AUC (0 to 6 hrs) in Beagle dog at 0.1 mg/kg, iv. The format is ADME, organism-based, Canis lupus familiaris. Details: dose 0.1 mg/kg, time < 6 hr, route intravenous. The note with it: in vivo.
A short description of series [7]: Clearance in Beagle dog at 0.1 mg/kg, iv. The format is ADME, organism-based, Canis lupus familiaris. To be noted: in vivo.
Series [8] has as its system NCI-H69. As to the kind of experiment: Antitumor activity against human NCI-H69 cells xenografted in CrTac:NCr-Foxn1nu mouse assessed as tumor regression at 2 mg/kg, iv measured up to 40 days. The format is functional. The method in brief: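 Female athymic nude mice were implanted subcutaneously in the right flank with 2.5 × 10^6 NCI-H69 cells (RPMI 1640/10% FBS culture) in media:Matrigel (1:1). At 150-250 mm3, mice were randomized into groups of 10. Compound in 10% propylene glycol in 5 mM citrate buffer (pH=4) was given by tail-vein i.v. injection on indicated days. Tumor volume was measured by calipers as (w2 × l)/2, reported as mean ± SEM.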

A short description of series [9]: Toxicity in CrTac:NCr-Foxn1nu mouse xenografted with human NCI-H69 cells assessed as body weight loss at 2 mg/kg, iv measured up to 40 days. In kind it is organism-based. The note with it: in vivo, 960 h.
The subject of series [10] is NCI-H524. Kind of series: Cytotoxicity in human NCI-H524 cells pre-incubated for 2 hrs in presence of 100 uM octreotide followed by compound wash out and subsequently incubated for 70 hrs by Cell Titer Glo assay. In kind it is functional, cell-based. The gist of the method:
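Octreotide receptor-blockade variant: NCI-H524 cells (5,000/well) were pretreated with octreotide acetate for 30 min, then given compound for 2 h in a ten-point three-fold series.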

Series [11] addresses T1, Somatostatin receptor type 2. Kind of series: Binding affinity to human SSTR2 expressed in CHO-K1 cells assessed as induction of SSTR2 internalization after 4 hrs by chemiluminescent assay. In kind it is cell-based.
Series [12] deals with NCI-H69. Kind of series: Antitumor activity against human NCI-H69 cells xenografted in CrTac:NCr-Foxn1nu mouse assessed as tumor regression at 0.7 mg/kg, iv measured up to 20 days. In kind it is functional, organism-based. The method in brief:
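Female athymic nude mice were implanted subcutaneously in the right flank with 2.5 × 10^6 NCI-H69 cells in medium/Matrigel 1:1. At 150-250 mm3, animals were randomized into groups of 10. Dosing was by tail-vein injection in 10% propylene glycol in 5 mM citrate pH 4 on the indicated days. Caliper volumes were calculated as (w2 × l)/2 and reported as mean ± SEM.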

Series [13] in a line: Drug uptake in tumor of CrTac:NCr-Foxn1nu mouse xenografted with human NCI-H69 cells assessed as DM1 level at 1 mg/kg, iv measured after 24 hrs by LC-MS/MS analysis relative to DM1 alone. To be noted: in vivo. In kind it is ADME, organism-based, Neoplasm. The method in brief: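 NCI-H69 subcutaneous tumors of 250-600 mm3 in nude mice, groups of 3, dosed i.v. Free DM1 was given in 10% propylene glycol/WFI, conjugates in 10% propylene glycol/5 mM citrate pH 4. Tumors were excised at 24 h and homogenized 1:4 (w/v) in 0.1 M ammonium bicarbonate pH 8.0. Homogenate was reduced with TCEP in acetonitrile (15 min, 37 °C), capped with 0.2 M NEM (15 min, 37 °C), and DM1-NEM quantified by LC-MS/MS against standards in blank tumor homogenate. Values were normalized to DM1 dose.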

Active and inactive are the calls of the source. The calls are words filed in the database; no cut-off is given here.

The results in this text go back to ChEMBL document CHEMBL4480406, “Discovery of an SSTR2-Targeting Maytansinoid Conjugate (PEN-221) with Potent Activity in Vitro and in Vivo” (J Med Chem, 2019).

T1 sequence (P30874 whole entry): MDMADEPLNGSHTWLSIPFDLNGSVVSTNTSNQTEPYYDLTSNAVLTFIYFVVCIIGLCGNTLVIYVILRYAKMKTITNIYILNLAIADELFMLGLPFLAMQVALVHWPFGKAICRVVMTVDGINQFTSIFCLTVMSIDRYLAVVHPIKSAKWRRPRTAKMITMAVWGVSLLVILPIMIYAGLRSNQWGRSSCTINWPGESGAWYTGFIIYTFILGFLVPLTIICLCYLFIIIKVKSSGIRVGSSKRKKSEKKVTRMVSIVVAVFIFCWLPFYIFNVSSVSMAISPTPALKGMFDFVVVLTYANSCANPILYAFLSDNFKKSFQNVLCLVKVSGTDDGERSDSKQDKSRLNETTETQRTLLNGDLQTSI

Take `COc1cc2cc(c1Cl)N(C)C(=O)C[C@H](OC(=O)[C@H](C)N(C)C(=O)CCSSC(C)(C)[C@H](NC(=O)[C@@H]1CSSC[C@H](NC(=O)[C@H](N)Cc3ccccc3)C(=O)N[C@@H](Cc3ccc(O)cc3)C(=O)N[C@H](Cc3c[nH]c4ccccc34)C(=O)N[C@@H](CCCCN)C(=O)N[C@@H]([C@@H](C)O)C(=O)N1)C(N)=O)[C@@]1(C)O[C@H]1[C@H](C)[C@@H]1C[C@@](O)(NC(=O)O1)[C@H](OC)/C=C/C=C(\C)C2`: the inhibition constant Ki in series [1] is 0.015 nM. The IC50 with NCI-H524 [2] turned out to be 8 nM; in the series on NCI-H524 [10], 1040 nM. The half-life at 1000 µM in [3] was found to be 0.947 h. In series [4], this compound had a half-life of 1.38 h. For the same compound, the highest level in series [5] (Cmax) was 867 nM. The compound also showed an AUC(0-t) at 6 h in series [6] of 0.769 µM·h. The compound further came in with a clearance in [7] of 1.09 mL/min/kg. Also, the values for the Activity (with NCI-H69 [8]; in series [9]) were 100% and “Non-Toxic”, respectively.

For the compound `CO[C@H]1C(=O)[C@]2(C)[C@@H](OC)C[C@H]3OC[C@@]3(OC(C)=O)[C@H]2[C@H](OC(=O)c2ccccc2)[C@]2(O)C[C@H](OC(=O)[C@H](OC(=O)OCCSSC[C@H](NC(=O)[C@@H]3CSSC[C@H](NC(=O)[C@H](N)Cc4ccccc4)C(=O)N[C@@H](Cc4ccc(O)cc4)C(=O)N[C@H](Cc4c[nH]c5ccccc45)C(=O)N[C@@H](CCCCN)C(=O)N[C@@H]([C@@H](C)O)C(=O)N3)C(N)=O)[C@@H](NC(=O)OC(C)(C)C)c3ccccc3)C(C)=C1C2(C)C`, in series [1], affinity was put at a Ki of 0.97 nM. In addition, the figures for the half-maximal inhibitory concentration (IC50) in the series on NCI-H524 [2] and with NCI-H524 [10] were 7 nM and 14 nM, respectively. For the same compound, in series [11], the concentration for a half-maximal effect (EC50) turned out to be 11 nM.

For the compound `COc1cc2cc(c1Cl)N(C)C(=O)C[C@H](OC(=O)[C@H](C)N(C)C(=O)CCSSC[C@H](NC(=O)[C@@H]1CSSC[C@H](NC(=O)[C@H](N)Cc3ccccc3)C(=O)N[C@@H](Cc3ccc(O)cc3)C(=O)N[C@H](Cc3c[nH]c4ccccc34)C(=O)N[C@@H](CCCCNC(=O)NCCCCCCN)C(=O)N[C@@H]([C@@H](C)O)C(=O)N1)C(N)=O)[C@@]1(C)O[C@H]1[C@H](C)[C@@H]1C[C@@](O)(NC(=O)O1)[C@H](OC)/C=C/C=C(\C)C2`, the affinity in series [1], expressed as Ki, was 3350 nM. The IC50 with NCI-H524 [2] was 581 nM; in the series with NCI-H524 [10], 644 nM. Besides, in the series on NCI-H69 [12], the result was inactive.

`COc1cc2cc(c1Cl)N(C)C(=O)C[C@H](OC(=O)[C@H](C)N(C)C(=O)CCSSCCCN[C@H](Cc1ccccc1)C(=O)N[C@H]1CSSC[C@@H](C(=O)N[C@H](CO)[C@@H](C)O)NC(=O)[C@H]([C@@H](C)O)NC(=O)[C@H](CCCCN)NC(=O)[C@@H](Cc3c[nH]c4ccccc34)NC(=O)[C@H](Cc3ccccc3)NC1=O)[C@@]1(C)O[C@H]1[C@H](C)[C@@H]1C[C@@](O)(NC(=O)O1)[C@H](OC)/C=C/C=C(\C)C2` had an inhibition constant Ki in series [1] of 0.12 nM. Besides, the IC50 with NCI-H524 [2] is 30 nM; in the series on NCI-H524 [10], 221 nM. Further, in series [13], the Drug uptake entry was “Active”.

`COc1cc2cc(c1Cl)N(C)C(=O)C[C@H](OC(=O)[C@H](C)N(C)C(=O)CCSSCCCN[C@H](Cc1ccccc1)C(=O)N[C@H]1CSSC[C@@H](C(=O)N[C@@H](Cc3c[nH]c4ccccc34)C(N)=O)NC(=O)[C@H](C(C)C)NC(=O)[C@H](CCCCN)NC(=O)[C@@H](Cc3c[nH]c4ccccc34)NC(=O)[C@H](Cc3ccc(O)cc3)NC1=O)[C@@]1(C)O[C@H]1[C@H](C)[C@@H]1C[C@@](O)(NC(=O)O1)[C@H](OC)/C=C/C=C(\C)C2`: in [1], the affinity corresponds to a Ki of 0.19 nM. The IC50 in the series on NCI-H524 [2] is 22 nM; in the series on NCI-H524 [10] it was 115 nM. The Drug uptake entry in series [13] was “Active”.
